Assay [1] concerns Staphylococcus aureus. Nature of the assay: Antibacterial activity against […] Staphylococcus aureus SA1199B over expressing NorA MDR efflux pump after 18 hrs by MTT assay. It is filed as functional. A digest of the protocol: (§1)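 Strains grown on nutrient agar 24 h at 37 °C; inoculum 1 × 10⁶ cfu/mL in normal saline, set against 0.5 McFarland standard. Samples dissolved in DMSO, diluted in cation-adjusted Mueller-Hinton broth (Ca²⁺ 20 mg/L, Mg²⁺ 10 mg/L), starting 1024 mg/L, twofold serial broth microdilution; 37 °C, 18 h; MTT added, 20 min; MIC = lowest concentration without yellow-to-blue change.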
(In general: Tetrazolium assays rely on reduction of a dye to a coloured formazan, in cell work by metabolically active cells.)

For assay [2], the system named is Staphylococcus aureus. Nature of the assay: Antibacterial activity against […] Staphylococcus aureus XU212 expressing TetK efflux pump after 18 hrs by MTT assay. The class given is functional. The essentials: as §1
For assay [3], the system named is Staphylococcus aureus. Nature of the assay: Antibacterial activity against […] Staphylococcus aureus ATCC 25923 after 18 hrs by MTT assay. The class given is functional. A digest of the protocol:
as §1

Assay [4] concerns Staphylococcus aureus. Nature of the assay: Antibacterial activity against MsrA macrolide-resistant Staphylococcus aureus RN4220 after 18 hrs by MTT assay. The class given is functional. A digest of the protocol:
as §1

Assay [5] has as its system Staphylococcus aureus. Briefly: Antibacterial activity against […] Staphylococcus aureus EMRSA-15 after 18 hrs by MTT assay. The class given is functional. The essentials: as §1
The test system of assay [6] is Staphylococcus aureus. Briefly: Antibacterial activity against […] Staphylococcus aureus EMRSA-16 after 18 hrs by MTT assay. The class given is functional. A digest of the protocol: as §1
Assay [7] concerns Staphylococcus aureus. Nature of the assay: […] activity against […] Staphylococcus aureus SA1199B over expressing NorA MDR efflux pump assessed as growth inhibition after 24 hrs using cell cultures pre-treated with compound for 24 hrs. It is filed as functional, organism-based. A digest of the protocol:
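MIC-plate wells from SA-1199B showing no growth sampled (10 μL) onto drug-free Mueller-Hinton agar, incubated 24 h; growth of colonies scored; bactericidal end point defined as ≥99.9% reduction versus starting inoculum. MBC plates themselves incubated 24 h at 37 °C before transfer.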

Molecules are shown by their SMILES. Values after ≈ are worked out from the molar mass of the structure shown. Active and inactive are the calls of the source.

For orientation: MIC means the lowest concentration found to suppress growth.

Consider `COc1cc2c(=O)c3ccccc3oc2c(O)c1OC`, for which the MIC in the assay with Staphylococcus aureus [1] is 64 µg/mL (≈ 235 µM); against Staphylococcus aureus [2] (XU212, 18 h), 128 µg/mL (≈ 470 µM); in the assay on Staphylococcus aureus [3] (ATCC 25923, 18 h) it was 128 µg/mL (≈ 470 µM); against Staphylococcus aureus [4] (RN4220, 18 h), > 512 µg/mL; in the assay with Staphylococcus aureus [5] (EMRSA-15, 18 h), > 512 µg/mL; in the assay on Staphylococcus aureus [6] (EMRSA-16, 18 h) it was 64 µg/mL (≈ 235 µM).
On to `COc1c(O)ccc2oc3ccccc3c(=O)c12`, for which the MIC in the assay on Staphylococcus aureus [1] is 64 µg/mL (≈ 264 µM); against Staphylococcus aureus [2] (XU212, 18 h) it was 128 µg/mL (≈ 528 µM); against Staphylococcus aureus [3] (ATCC 25923, 18 h), 64 µg/mL (≈ 264 µM); with Staphylococcus aureus [4] (RN4220, 18 h), 64 µg/mL (≈ 264 µM); against Staphylococcus aureus [5] (EMRSA-15, 18 h), 64 µg/mL (≈ 264 µM); against Staphylococcus aureus [6] (EMRSA-16, 18 h) it was 32 µg/mL (≈ 132 µM).
Take `COc1cc(OC)c2c(=O)c3cccc(O)c3oc2c1`: the MIC against Staphylococcus aureus [1] was 64 µg/mL (≈ 235 µM); against Staphylococcus aureus [2] (XU212, 18 h), > 512 µg/mL; in the assay on Staphylococcus aureus [3] (ATCC 25923, 18 h) it was 128 µg/mL (≈ 470 µM); with Staphylococcus aureus [4] (RN4220, 18 h), > 512 µg/mL; in the assay on Staphylococcus aureus [5] (EMRSA-15, 18 h), > 512 µg/mL; in the assay with Staphylococcus aureus [6] (EMRSA-16, 18 h), 64 µg/mL (≈ 235 µM).
In the case of `CC(C)[C@H](C)CC[C@@H](C)[C@H]1CC[C@H]2[C@@H]3CC=C4C[C@@H](O)CC[C@]4(C)[C@H]3CC[C@]12C`, the MIC entry in the assay on Staphylococcus aureus [1], in the assay with Staphylococcus aureus [2], in the assay on Staphylococcus aureus [3], in the assay with Staphylococcus aureus [4], in the assay with Staphylococcus aureus [5] and in the assay with Staphylococcus aureus [6] was “inactive” throughout.
With `COc1cc2c(=O)c3ccccc3oc2cc1O`, the minimal inhibitory concentration (MIC) in the assay on Staphylococcus aureus [1] came out at 64 µg/mL (≈ 264 µM); against Staphylococcus aureus [2] (XU212, 18 h) it was 64 µg/mL (≈ 264 µM); in the assay with Staphylococcus aureus [3] (ATCC 25923, 18 h), 64 µg/mL (≈ 264 µM); in the assay with Staphylococcus aureus [4] (RN4220, 18 h) it was 64 µg/mL (≈ 264 µM); against Staphylococcus aureus [5] (EMRSA-15, 18 h) it was 64 µg/mL (≈ 264 µM); in the assay on Staphylococcus aureus [6] (EMRSA-16, 18 h), 32 µg/mL (≈ 132 µM).
In the case of `CC[C@H](CC[C@@H](C)[C@H]1CC[C@H]2[C@@H]3CC=C4C[C@@H](O)CC[C@]4(C)[C@H]3CC[C@]12C)C(C)C`, the MIC entry in the assay with Staphylococcus aureus [1], in the assay on Staphylococcus aureus [2], in the assay with Staphylococcus aureus [3], in the assay on Staphylococcus aureus [4], in the assay on Staphylococcus aureus [5] and in the assay with Staphylococcus aureus [6] was “inactive” in each case.
For `CC[C@H](/C=C/[C@@H](C)[C@H]1CC[C@H]2[C@@H]3CC=C4C[C@@H](O)CC[C@]4(C)[C@H]3CC[C@]12C)C(C)C`, the MIC entry with Staphylococcus aureus [1], in the assay on Staphylococcus aureus [2], with Staphylococcus aureus [3], in the assay on Staphylococcus aureus [4], with Staphylococcus aureus [5] and in the assay on Staphylococcus aureus [6] was “inactive” throughout.
Regarding `COc1cc([C@@H]2Oc3c(OC)cc4c(=O)c5ccccc5oc4c3O[C@H]2CO)ccc1O`, the MIC against Staphylococcus aureus [1] was > 512 µg/mL; against Staphylococcus aureus [2] (XU212, 18 h), > 512 µg/mL; against Staphylococcus aureus [3] (ATCC 25923, 18 h) it was > 512 µg/mL; in the assay on Staphylococcus aureus [4] (RN4220, 18 h), > 512 µg/mL; in the assay on Staphylococcus aureus [5] (EMRSA-15, 18 h), > 512 µg/mL; in the assay on Staphylococcus aureus [6] (EMRSA-16, 18 h), > 512 µg/mL.
`CCn1cc(C(=O)O)c(=O)c2cc(F)c(N3CCNCC3)cc21` [NORFLOXACIN]: the MIC against Staphylococcus aureus [1] worked out at 32 µg/mL (≈ 100 µM); in the assay with Staphylococcus aureus [2] (XU212, 18 h) it was 8 µg/mL (≈ 25.1 µM); against Staphylococcus aureus [3] (ATCC 25923, 18 h), 0.5 µg/mL (≈ 1.57 µM); in the assay with Staphylococcus aureus [4] (RN4220, 18 h), 0.5 µg/mL (≈ 1.57 µM); against Staphylococcus aureus [5] (EMRSA-15, 18 h) it was 0.5 µg/mL (≈ 1.57 µM); in the assay on Staphylococcus aureus [6] (EMRSA-16, 18 h), 128 µg/mL (≈ 401 µM).
For the molecule `COc1cc2c(=O)c3ccccc3oc2c(O)c1O`, the minimal inhibitory concentration (MIC) against Staphylococcus aureus [1] is 32 µg/mL (≈ 124 µM); against Staphylococcus aureus [2] (XU212, 18 h), 16 µg/mL (≈ 62 µM); against Staphylococcus aureus [3] (ATCC 25923, 18 h), 64 µg/mL (≈ 248 µM); in the assay with Staphylococcus aureus [4] (RN4220, 18 h) it was 32 µg/mL (≈ 124 µM); in the assay on Staphylococcus aureus [5] (EMRSA-15, 18 h), 64 µg/mL (≈ 248 µM); in the assay with Staphylococcus aureus [6] (EMRSA-16, 18 h), 16 µg/mL (≈ 62 µM).
For `CCCCC(C(=O)OC)[C@]12C(=O)[C@](CC=C(C)C)(C[C@H](CC=C(C)C)C1(C)C)C(=O)C(C(=O)CCC)=C2O` (some centres not stated), the minimal inhibitory concentration (MIC) in the assay on Staphylococcus aureus [1] stood at 2 µg/mL (≈ 3.78 µM); in the assay with Staphylococcus aureus [2] (XU212, 18 h), 0.25 µg/mL (≈ 0.473 µM); in the assay with Staphylococcus aureus [3] (ATCC 25923, 18 h), 1 µg/mL (≈ 1.89 µM); in the assay on Staphylococcus aureus [4] (RN4220, 18 h) it was 0.25 µg/mL (≈ 0.473 µM); in the assay on Staphylococcus aureus [5] (EMRSA-15, 18 h) it was 1 µg/mL (≈ 1.89 µM); in the assay on Staphylococcus aureus [6] (EMRSA-16, 18 h), 0.5 µg/mL (≈ 0.946 µM). Moreover, the “growth inhibition (GI)” value in the assay on Staphylococcus aureus [7] was “Active”.

For the origin of these results see ChEMBL document CHEMBL3813629, “Antistaphylococcal Prenylated Acylphoroglucinol and Xanthones from Kielmeyera variabilis” (2016).
